“Also recorded” adds a separate entry of the source.
Legend:
[1] = target: T1, PTP1B (Homo sapiens, UniProt P18031); experiment: PTP assay with DiFMUP, MSI-1459 versus MSI-1436; assay type: biochemical; conditions: DiFMUP 10 uM, compound 0-10 μM
T1 sequence (P18031 1-435): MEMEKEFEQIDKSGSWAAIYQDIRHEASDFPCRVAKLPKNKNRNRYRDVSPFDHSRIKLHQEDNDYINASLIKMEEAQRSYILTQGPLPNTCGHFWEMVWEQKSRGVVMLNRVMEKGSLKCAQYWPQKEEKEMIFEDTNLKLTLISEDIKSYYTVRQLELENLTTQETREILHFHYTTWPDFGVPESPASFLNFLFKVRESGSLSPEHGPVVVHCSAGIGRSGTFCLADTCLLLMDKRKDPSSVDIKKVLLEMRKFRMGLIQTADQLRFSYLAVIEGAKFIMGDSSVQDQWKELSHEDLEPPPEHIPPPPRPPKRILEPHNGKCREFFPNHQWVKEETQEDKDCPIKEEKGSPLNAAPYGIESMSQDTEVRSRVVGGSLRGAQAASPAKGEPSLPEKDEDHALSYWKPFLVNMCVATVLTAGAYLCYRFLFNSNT

[2] = target: T2, PTP1B in tumor lysates from NDL2 mice (Mus musculus, UniProt P35821); experiment: Binding assay with bead-immobilized compound in tumor lysates; conditions: confirmed by immunoblotting
T2 sequence (P35821 1-432): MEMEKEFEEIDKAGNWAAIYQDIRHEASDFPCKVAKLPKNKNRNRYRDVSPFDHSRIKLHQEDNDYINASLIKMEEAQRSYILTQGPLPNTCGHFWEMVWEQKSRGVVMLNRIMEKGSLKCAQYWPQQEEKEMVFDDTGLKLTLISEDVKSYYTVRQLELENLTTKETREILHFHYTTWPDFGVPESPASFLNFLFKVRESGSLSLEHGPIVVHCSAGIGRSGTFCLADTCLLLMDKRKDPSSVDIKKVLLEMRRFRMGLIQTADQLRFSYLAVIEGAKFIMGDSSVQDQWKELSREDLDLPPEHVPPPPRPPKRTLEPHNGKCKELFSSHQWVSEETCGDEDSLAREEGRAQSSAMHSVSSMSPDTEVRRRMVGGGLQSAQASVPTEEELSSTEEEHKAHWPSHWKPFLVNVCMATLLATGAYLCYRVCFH
Outline: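 Test compound was coupled through its primary amine to NHS-activated magnetic beads (1 mM, 100 mM triethylamine, 8 h, 4°C), and free NHS groups were blocked with 0.8 M aminoethanol. Beads were incubated with 0–1 mg NDL2 tumour lysate protein and washed. Bound protein was eluted by heat in SDS sample buffer, run on 10% SDS-PAGE and identified by immunoblotting. Beads carrying a related amine compound served as negative control.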

In the case of “3β-spermine, 5α, cholenic acid methyl ester [MSI-1459]”, the “inhibition of PTP1B” value [1] is reported as “does not inhibit PTP1B; also recorded: poor inhibitory potency” and the “retention of 50 kDa band (PTP1B) by compound beads” value [2] is reported as “not bound”.
